# Screens: PubChem BioAssay, several laboratories
# Autophagy HCS – modulators of autophagy; MEF GFP-LC3 puncta imaging; test concentration mostly 10 µM; calls only at 10 µM (by protocol); 190,000 tested, 0.98% active; AID 463193;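 active = percentage of spot-positive cells more than 3 SD above its plate mean, without a fluorescence outlier flag or 80% toxicity; inconclusive = no clear call, values can overlap the other calls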;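 also: spot-positive cell cutoff set from DMSO-treated cells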
# TNAP act hiacc – increases human TNAP activity under high phosphate acceptor concentration; AID 1136; purified TNAP, CDP-star luminescence, 1 M DEA, 30 min; active compounds read high; 0 = EDTA background, 1 = DMSO-only activity; activation factor at 20 µM; 200,000 tested, under 10 active;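 active = activation factor at least 2 at 20 µM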
# Target sequence (P05186 whole entry, looked up): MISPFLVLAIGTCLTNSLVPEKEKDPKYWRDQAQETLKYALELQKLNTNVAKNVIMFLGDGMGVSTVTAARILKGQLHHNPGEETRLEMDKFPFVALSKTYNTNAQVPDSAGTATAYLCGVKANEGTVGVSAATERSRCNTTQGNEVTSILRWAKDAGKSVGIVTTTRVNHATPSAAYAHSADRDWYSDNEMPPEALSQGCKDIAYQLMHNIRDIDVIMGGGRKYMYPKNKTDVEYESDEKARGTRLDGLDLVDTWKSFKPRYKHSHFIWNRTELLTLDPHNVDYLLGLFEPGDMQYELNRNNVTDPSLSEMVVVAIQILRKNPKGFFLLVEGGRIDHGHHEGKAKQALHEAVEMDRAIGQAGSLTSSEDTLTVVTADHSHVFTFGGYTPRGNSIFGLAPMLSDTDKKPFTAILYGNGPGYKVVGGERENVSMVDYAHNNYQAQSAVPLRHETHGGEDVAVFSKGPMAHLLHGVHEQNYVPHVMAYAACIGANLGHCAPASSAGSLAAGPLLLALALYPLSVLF
#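 Assay system: human TNAP; Input: enzyme diluted 1/800 final; Reagent: CDP-star luminogenic substrate at 100 µM final; Timing: 30 min, room temperature; Signal: luminescence; Evaluation: TNAP activation factor scaled between EDTA and DMSO control wells.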
# Ins promoter up – MIN6 insulin promoter up-regulation; MIN6 insulin promoter-GFP reporter, high-content imaging; active compounds read high; z-score at 5 µM; 190,000 tested, 0.3% active; AID 1625;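 active = z-score above 3 at 5 µM with at least 500 cells counted in the well; inconclusive = wells under 500 cells, flagged as cytotoxic or low count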
# TNAP inh noacc – blocks human TNAP activity with no phosphate acceptor present | P05186 | purified TNAP, CDP-star luminescence, 30 min | inhibition, % at 20 µM | 200,000 tested, 0.26% active | AID 1012;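 active = tissue-nonspecific alkaline phosphatase inhibition above about 50% at 20 µM in the single-dose screen, limit read from the data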;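 also: 0% = DMSO negative control and 100% = EDTA positive control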
# NCF1 inh – p47phox (human) inhibition | 220,000 tested, 0.53% active | inhibition, % at 24.7 µM | p47phox/p22phox peptide binding, fluorescence polarization, 2 h;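 active = inhibition above about 30%, limit read from the data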;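 also: 0% = p47phox with labelled peptide and 100% = labelled peptide alone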
# TNAP inh hi DEA – TNAP (human) inhibition, high acceptor; 200,000 tested, 0.03% active; AID 1135; purified TNAP, CDP-star luminescence, 1 M DEA; P05186; inhibition, % at 20 µM;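 active = over 50% inhibition of tissue-nonspecific alkaline phosphatase at 20 µM in the single-dose screen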;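 also: plate controls were DMSO wells for no effect and EDTA-quenched wells as full inhibition for full effect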
# * marks the source's active call; other numbers are inactive results; i = inactive; ? = inconclusive; . = no result given; + = active, no number. Only some compounds are listed: those with a hit (about 1.8% of all), similar ones and a draw of the others.
SMILES,Autophagy HCS,TNAP act hiacc,Ins promoter up,TNAP inh noacc,NCF1 inh,TNAP inh hi DEA
CC(=O)c1ccc(NC(=O)CCSCCC(=O)Nc2ccc(C(C)=O)cc2)cc1,i,1.1,-0.36,-8,-14,-6
Cc1ccc(-n2c(SCC(N)=O)nnc2-c2ccc(S(=O)(=O)N3CCCCC3)cc2)c(C)c1,i,1,-0.63,-5,-3,0
Cc1ccc(N2CCN(C(=O)c3ccccc3Br)CC2)c(C)c1,i,1,0.2,-7,-3,-2
O=C(CSc1nc(-c2ccccc2)cs1)NC(=O)NCc1ccco1,i,1,.,-6,-16,-5
CCOC(=O)CNC(=O)c1cn(C)c(=O)c2cc(OC)c(OC)cc12,i,1,3.2*,-6,-18,-3
O=C(NCc1ccccc1)C(=O)NCC(c1ccco1)N1CCN(c2ccccc2F)CC1 (stereo unspecified),i,1.1,-0.17,-17,59*,-8
COC(=O)C(=CC(=CN(C)C)C=C(C(=O)OC)C(=O)OC)C(=O)OC,.,.,0.15,.,-8,.
Cc1ccc(-n2c(C)cc(C3N=C(N)Nc4nc5ccccc5n43)c2C)c(C)c1 (stereo unspecified),i,1.2,-2.6,-145,30*,-20
CCOC(=O)/C(=N\Nc1cc(Cl)ccc1Cl)N1CCOCC1,i,1,-1.5,-4,-1,-4
COC(=O)CCCC(=O)N1CCCC(C(=O)c2ccc(OC)cc2C)C1 (stereo unspecified),i,1.1,0.29,-6,-18,-6
O=C(O)CCCC(=O)NCc1c(Cl)cccc1Sc1ccc(Cl)cc1,.,.,1.6,.,34*,.
Cc1ccc2cc(CN(Cc3ccc4c(c3)OCO4)Cc3nnnn3Cc3ccco3)c(=O)[nH]c2c1C,i,1,-0.16,-5,-10,0
Cc1c(NC(=O)CSc2n[nH]c(-c3ccccc3)n2)c(=O)n(-c2ccccc2)n1C,i,1,.,53*,-12,3
Cc1ccc(C(=O)n2nc(-n3cccc3)c3c(C)cc(C)nc32)cc1,i,1,-0.13,58*,-15,0
COc1ccc(OC)c(S(=O)(=O)Nc2ccc(O)c(Sc3ncn[nH]3)c2)c1,i,1,-0.1,74*,-5,1
CC(=O)c1nc(N2C(=O)CC(Cc3cc(C)cc(C)c3)C2=O)sc1C (stereo unspecified),+,1,-0.25,-6,-12,0
O=c1[nH]c(CN2CCN(Cc3ccc4c(c3)OCO4)CC2)nc2sc3c(c12)CCC3,.,1.1,3.5*,-7,.,-11
CCN1CCN(c2cc(C)c3cc(NC(=O)c4ccncc4)ccc3n2)CC1,i,1.1,-1.9,-1,-6,-5
Cc1ccc(C(=O)Nc2cc([N+](=O)[O-])ccc2C)cc1,i,1.1,-0.85,-17,-2,-5
CCN(CC)C(=O)COC(=O)c1cc(-c2ccco2)nc2ccccc12,i,1,0.19,1,46*,5
C=CCSc1nnc(C)c(/C=C/Nc2ccc(Cl)cc2)n1,+,1,.,12,-26,-1
O=C(OCC(=O)N1CCOCC1)c1cccc(S(=O)(=O)N2CCCc3ccccc32)c1,.,.,0.94,.,-11,.
O=C(Nc1ccc([N+](=O)[O-])cc1)c1cc(-c2ccccn2)nc2c(Cl)cccc12,+,1.1,-0.08,-3,-6,-6
O=c1c2c([N+](=O)[O-])cc([N+](=O)[O-])cc2sn1-c1ccc(Br)cc1,i,1,-0.06,8,74*,4
COc1ccc(Cc2nnc(N=Nc3c(O)[nH]c4ccc(Br)cc34)[nH]c2=O)cc1,i,0.6,-0.35,53*,-26,41
SMILES,Autophagy HCS,TNAP act hiacc,Ins promoter up,TNAP inh noacc,NCF1 inh,TNAP inh hi DEA
Cn1cc(Br)c(C(=O)Nc2ncc(Br)s2)n1,+,1,0.33,-4,-53,-3
Cc1c(Cl)cccc1S(=O)(=O)Nc1ccnn1C,.,.,-0.15,.,5,.
CC(C)COC(=O)NC1c2ccccc2Oc2ccccc21,.,.,0.47,.,1,.
O=C(NCCc1ccccc1)C1CCC(CNS(=O)(=O)c2cccc3cccnc23)CC1 (stereo unspecified),.,.,-0.42,.,-10,.
COC(=O)C1=C(N)n2c(s/c(=C\c3cccnc3)c2=O)=C(C(=O)OC)C1c1cccnc1 (stereo unspecified),i,1,3.2*,-6,-9,0
CC(C)OCCCNS(=O)(=O)c1ccc2ccccc2c1,i,1,.,-10,-3,-4
O=C(CN1CCN(S(=O)(=O)c2ccc(F)cc2)CC1)c1ccc(O)c(O)c1,i,1,-0.66,56*,4,2
COc1ccc(C2=C(c3ccc([N+](=O)[O-])cc3)C(=O)OC2)cc1,i,1,0.43,-2,-19,4
CS(=O)(=O)N1CCN(c2ccc([N+](=O)[O-])c(NCCN3CCOCC3)c2)CC1,i,0.9,0.06,4,144*,8
Cc1cccc(NC(=O)Cn2c(O)c(N=NC(=O)c3ccccc3O)c3ccccc32)c1,i,0.9,0.08,1,33*,14
COc1ccc(-c2[nH]ncc2CNC(C)c2cn(C)nc2C)c(F)c1 (stereo unspecified),i,1.1,0.18,74*,2,-7
O=C(O)Cn1cc(/C=C2/NC(=O)N(c3ccc(Cl)cc3)C2=O)c2ccccc21,i,1,0.86,-10,-4,0
CCOC(=O)C1=c2s/c(=C\c3cccnc3)c(=O)n2C(N)=C(C(=O)OC)C1c1cccnc1 (stereo unspecified),i,1,-0.83,-1,-5,-1
COc1ccc(/C=C/C2=Nc3ccccc3NC(C)(C)C2)cc1OC,.,.,-1.1,.,2,.
Cc1ccc(N2CCN(C(=O)c3ccccc3)CC2)c(C)c1,i,1,-0.32,-6,92*,-2
CN(C)C(=O)C1C2NC(=S)N(c3cccc(Cl)c3)C1(C)Oc1ccc(Cl)cc12 (stereo unspecified),i,1,3.5*,-26,-11,-5
Cc1cc(-c2ccccc2)c2c3c(c(-c4ccccc4)n2n1)c(=O)n(C)c(=O)n3C,+,1,0.19,-2,-26,-5
O=[N+]([O-])c1ccc(Cl)cc1Sc1nc2ccccc2o1,+,1,.,-4,5,1
c1ccc(-n2ncc3c(N4CCCCC4)ncnc32)cc1,i,1,1.9,-7,-15,-3
COc1cc2c3nnc(-c4ccc(F)cc4)c-3cn(Cc3cccc(F)c3)c2cc1OC,+,1,0.53,-7,13,1
O=S(=O)(Nc1ccc2c(c1)nc1n2CCN(Cc2ccccc2)C1)c1ccccc1,i,1,.,-3,-15,-1
CCCCCCNC(=O)C(C#N)c1nc2ccccc2nc1N1CCCC1 (stereo unspecified),+,0.9,-0.15,8,-60,10
CCOC(=O)c1cnc2ccc(C)cc2c1NCCO,i,1,.,-9,43*,-1
